Reference: ChEMBL document CHEMBL5030540 (J Med Chem, 2021)
The source made the active and inactive calls. No cut-off for these calls is given here.

How the values were obtained:
Mu-type opioid receptor [1] = target: T1, Mu-type opioid receptor (Homo sapiens, UniProt P35372); assay: Agonist activity at human MOR expressed in HEK293T cells assessed as inhibition of forskolin-stimulated cAMP accumulation incubated for 30 mins by Glo-sensor cAMP assay; type: functional, cell-based
Summary of the method: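 HEK293T cells transiently co-transfected with human MOR and a luciferase-based cAMP biosensor. Gαi-mediated cAMP inhibition read by luminescence. EC50 given as pEC50 ± SEM, triplicate runs.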

Mu-type opioid receptor [2] = target: T1, Mu-type opioid receptor; assay: Agonist activity at human MOR expressed in HEK-293T cells assessed as inhibition of forskolin-stimulated cAMP accumulation incubated for 30 mins by Glo-sensor cAMP assay relative to DAMGO; type: functional, cell-based; conditions: HEK293T
Summary of the method: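 HEK293T cells transiently co-transfected with human MOR and a luciferase-based cAMP biosensor. Gαi-mediated cAMP inhibition read by luminescence. […] EC50 given as pEC50 ± SEM, triplicate runs.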

Mu-type opioid receptor [3] = target: T1, Mu-type opioid receptor; assay: Agonist activity at human MOR receptor expressed in HTLA cells co-expressing TEV-fused-beta-arrestin2 assessed as induction of beta-arrestin2 recruitment by Tango assay relative to DAMGO; type: functional, cell-based
Summary of the method: (§1)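 HTLA cells expressing TEV-fused β-arrestin2 transiently transfected with a human MOR Tango construct. β-arrestin2 recruitment measured. […] Mean pEC50 ± SEM and Emax% ± SEM from triplicate runs.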

Mu-type opioid receptor [4] = target: T1, Mu-type opioid receptor; assay: Agonist activity at human MOR receptor expressed in HTLA cells co-expressing TEV-fused-beta-arrestin2 assessed as induction of beta-arrestin2 recruitment by Tango assay; type: functional, cell-based; summary of the method: as §1
Mu-type opioid receptor [5] = target: T1, Mu-type opioid receptor; assay: Agonist activity at human MOR expressed in CHO-K1 cells co-expressing beta-arrestin2 assessed as beta-arrestin2 EFC recruitment measured after 90 mins by PathHunter assay; type: functional, cell-based
Summary of the method: (§2)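 CHO-K1 cells stably expressing human μOR grown to confluency and seeded overnight at 37 °C, 5% CO2. 5× dilution series of compound in Opti-MEM added for 90 min at 37 °C. Detection reagent then added for 60 min at room temperature in the dark, and chemiluminescence read.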

Mu-type opioid receptor [6] = target: T1, Mu-type opioid receptor; assay: Agonist activity at human MOR expressed in CHO-K1 cells co-expressing beta-arrestin2 assessed as beta-arrestin2 EFC recruitment measured after 90 mins by PathHunter assay relative to control; type: functional, cell-based; summary of the method: as §2
Mu-type opioid receptor [7] = target: T1, Mu-type opioid receptor; assay: Partial agonist activity at human MOR expressed in HEK293T cells co-expressing Galpha-RLuc8:Gbeta:Ggamma-GFP2 assessed as maximal Gi-1 activation measured after 15 mins by BRET assay relative to control; type: functional, cell-based; conditions: filed as partial agonist
[8] = target: GABA-A receptor; anion channel (Rattus norvegicus) (UniProt O09028+P15431+P18506+P18508+P19969+P20236+P23574+P23576+P28471+P28473+P30191+P62813+P63079+P63138+Q91ZM7+Q9ES14); assay: Partial agonist activity at GABAA receptor in rat brain slice assessed as induction of receptor-mediated inhibitory postsynaptic current at 10 uM by Whole cell electrophysiology; type: tissue-based; conditions: filed as partial agonist
Summary of the method: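 Horizontal VTA slices (200 μm) from male Sprague–Dawley rats. Whole-cell voltage clamp at −70 mV, 33 °C, KCl internal. GABAA IPSCs isolated with 10 μM DNQX and evoked by paired pulses every 10 s. Drug (10 μM) bath applied. Mean IPSC amplitude at minutes 4–7 of drug compared with the 4 min baseline.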

[9] = target: Voltage-dependent L-type calcium channel subunit alpha-1C (Rattus norvegicus, UniProt P22002); assay: Displacement of [3H]Diltiazem from Cav1.2 in rat brain at 10 uM incubated for 120 mins by radiometric scintillation counting analysis; type: tissue-based; conditions: 2 h
Chain of Voltage-dependent L-type calcium channel subunit alpha-1C (P22002 whole entry): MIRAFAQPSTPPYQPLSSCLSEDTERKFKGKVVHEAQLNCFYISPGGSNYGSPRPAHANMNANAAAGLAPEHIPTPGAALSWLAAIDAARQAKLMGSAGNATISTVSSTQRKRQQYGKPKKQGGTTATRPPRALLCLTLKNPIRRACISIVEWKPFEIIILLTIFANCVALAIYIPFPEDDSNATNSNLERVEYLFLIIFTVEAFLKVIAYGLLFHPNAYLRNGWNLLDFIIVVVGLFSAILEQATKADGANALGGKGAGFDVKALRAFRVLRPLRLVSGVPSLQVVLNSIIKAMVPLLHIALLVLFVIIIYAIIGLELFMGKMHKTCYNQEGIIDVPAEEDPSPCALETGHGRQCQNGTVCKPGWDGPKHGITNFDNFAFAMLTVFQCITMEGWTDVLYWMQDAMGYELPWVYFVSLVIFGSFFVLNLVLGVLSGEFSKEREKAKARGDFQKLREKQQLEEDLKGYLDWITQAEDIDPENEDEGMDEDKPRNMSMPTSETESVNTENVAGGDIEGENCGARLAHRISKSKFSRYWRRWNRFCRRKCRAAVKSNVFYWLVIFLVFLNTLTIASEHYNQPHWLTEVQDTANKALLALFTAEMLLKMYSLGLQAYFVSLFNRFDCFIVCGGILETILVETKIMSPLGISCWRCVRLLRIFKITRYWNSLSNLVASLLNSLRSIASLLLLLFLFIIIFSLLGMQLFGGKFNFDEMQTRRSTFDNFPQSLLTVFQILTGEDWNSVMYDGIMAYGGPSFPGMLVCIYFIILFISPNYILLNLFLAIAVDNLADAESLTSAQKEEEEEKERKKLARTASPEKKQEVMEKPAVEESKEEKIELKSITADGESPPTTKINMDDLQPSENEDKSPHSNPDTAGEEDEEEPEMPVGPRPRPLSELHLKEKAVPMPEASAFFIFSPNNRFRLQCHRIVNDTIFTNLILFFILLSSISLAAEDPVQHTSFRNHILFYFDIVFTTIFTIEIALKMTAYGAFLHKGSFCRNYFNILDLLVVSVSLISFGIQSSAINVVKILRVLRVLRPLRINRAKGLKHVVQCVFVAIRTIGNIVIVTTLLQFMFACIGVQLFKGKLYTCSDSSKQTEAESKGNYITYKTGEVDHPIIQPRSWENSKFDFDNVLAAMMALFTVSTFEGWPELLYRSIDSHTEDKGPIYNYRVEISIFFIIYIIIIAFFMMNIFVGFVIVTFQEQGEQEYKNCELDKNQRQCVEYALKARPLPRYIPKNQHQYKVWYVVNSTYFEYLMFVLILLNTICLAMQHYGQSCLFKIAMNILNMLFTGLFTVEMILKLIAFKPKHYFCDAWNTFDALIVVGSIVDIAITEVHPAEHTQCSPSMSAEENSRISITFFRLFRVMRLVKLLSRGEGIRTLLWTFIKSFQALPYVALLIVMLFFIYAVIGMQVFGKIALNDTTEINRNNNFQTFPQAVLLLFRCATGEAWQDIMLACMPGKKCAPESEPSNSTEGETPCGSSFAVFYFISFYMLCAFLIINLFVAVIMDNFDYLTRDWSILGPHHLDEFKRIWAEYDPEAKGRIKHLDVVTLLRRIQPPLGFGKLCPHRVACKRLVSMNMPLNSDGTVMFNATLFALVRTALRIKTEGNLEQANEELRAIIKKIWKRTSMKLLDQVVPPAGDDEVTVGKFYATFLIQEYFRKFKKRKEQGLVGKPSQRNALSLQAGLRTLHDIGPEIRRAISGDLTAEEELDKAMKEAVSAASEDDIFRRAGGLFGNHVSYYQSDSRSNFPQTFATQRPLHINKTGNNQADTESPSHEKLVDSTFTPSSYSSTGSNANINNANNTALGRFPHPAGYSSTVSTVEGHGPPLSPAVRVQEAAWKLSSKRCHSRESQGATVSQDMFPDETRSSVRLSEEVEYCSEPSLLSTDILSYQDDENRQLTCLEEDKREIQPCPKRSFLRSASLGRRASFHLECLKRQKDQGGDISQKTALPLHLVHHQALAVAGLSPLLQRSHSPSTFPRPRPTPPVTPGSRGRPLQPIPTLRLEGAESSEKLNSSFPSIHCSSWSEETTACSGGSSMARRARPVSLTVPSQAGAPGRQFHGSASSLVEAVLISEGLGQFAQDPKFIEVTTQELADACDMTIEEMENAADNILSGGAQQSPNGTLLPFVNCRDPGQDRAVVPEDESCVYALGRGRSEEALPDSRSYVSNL

Mu-type opioid receptor [10] = target: T1, Mu-type opioid receptor; assay: Partial agonist activity at human MOR expressed in HEK293T cells co-expressing Galpha-RLuc8:Gbeta:Ggamma-GFP2 assessed as Galpha-i/o activation measured after TRUPATH assay; type: functional, cell-based; conditions: filed as partial agonist
[11] = target: Mu-type opioid receptor (Mus musculus) (UniProt P42866); assay: Partial agonist activity at mouse MOR expressed in HEK293T cells assessed as Nb33 recruitment by BRET assay relative to control; type: functional, cell-based
Chain of Mu-type opioid receptor (Mus musculus) (P42866 whole entry): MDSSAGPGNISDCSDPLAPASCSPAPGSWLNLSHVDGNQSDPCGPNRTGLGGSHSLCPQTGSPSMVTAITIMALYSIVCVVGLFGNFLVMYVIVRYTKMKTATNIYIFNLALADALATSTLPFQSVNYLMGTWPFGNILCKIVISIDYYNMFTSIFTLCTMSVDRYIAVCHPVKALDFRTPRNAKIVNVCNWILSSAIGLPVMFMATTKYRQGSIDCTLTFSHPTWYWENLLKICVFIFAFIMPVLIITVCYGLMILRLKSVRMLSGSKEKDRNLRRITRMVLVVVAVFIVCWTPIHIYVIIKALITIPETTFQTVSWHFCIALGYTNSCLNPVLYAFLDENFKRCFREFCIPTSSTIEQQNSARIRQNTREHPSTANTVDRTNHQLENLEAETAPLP
Summary of the method: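 HEK293T cells transfected with murine MOR-NanoLuc (1 μg) and Nb33-Venus (4 μg) using PEI and used 48 h later. Cells in PBS given coelenterazine H (5 μM), ligand added at 5 min, BRET read 10 min later. Three-parameter fit; ≥3 independent trials in triplicate.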

[12] = HTLA230, filed as partial agonist

T1 sequence (P35372 whole entry): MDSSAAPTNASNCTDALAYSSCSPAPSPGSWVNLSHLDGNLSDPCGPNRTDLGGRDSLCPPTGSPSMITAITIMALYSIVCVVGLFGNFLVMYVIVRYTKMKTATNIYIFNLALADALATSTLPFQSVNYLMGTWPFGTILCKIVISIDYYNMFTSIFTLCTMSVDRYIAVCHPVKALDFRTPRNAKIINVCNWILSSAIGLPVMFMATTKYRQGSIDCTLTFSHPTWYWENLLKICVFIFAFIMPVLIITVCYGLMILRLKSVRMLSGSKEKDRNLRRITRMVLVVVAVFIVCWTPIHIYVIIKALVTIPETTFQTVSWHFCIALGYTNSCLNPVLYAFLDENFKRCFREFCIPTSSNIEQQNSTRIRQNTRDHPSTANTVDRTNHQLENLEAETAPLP

CC[C@@H]1CN2CCc3c([nH]c4c(-c5ccoc5)ccc(OC)c34)[C@@H]2C[C@@H]1/C(=C\OC)C(=O)OC
EC50 (Mu-type opioid receptor [1]): 186 nM
Emax (Mu-type opioid receptor [2]; filed as agonist): 78.2%
Emax (Mu-type opioid receptor [3]; HTLA230): < 20%

CC[C@@H]1CN2CCc3c([nH]c4c(C)ccc(OC)c34)[C@@H]2C[C@@H]1/C(=C\OC)C(=O)OC
EC50 (Mu-type opioid receptor [1]): 71.4 nM
Emax (Mu-type opioid receptor [2]; filed as agonist): 83.9%
Emax (Mu-type opioid receptor [3]; HTLA230): < 20%

CC[C@@H]1CN2CCc3c([nH]c4ccc(-c5ccccc5)c(OC)c34)[C@@H]2C[C@@H]1/C(=C\OC)C(=O)OC
EC50 (Mu-type opioid receptor [1]): 3760 nM
Emax (Mu-type opioid receptor [2]; filed as agonist): 73.9%
Emax (Mu-type opioid receptor [3]; HTLA230): < 20%

CC[C@@H]1CN2CCc3c([nH]c4ccc(-c5ccoc5)c(OC)c34)[C@@H]2C[C@@H]1/C(=C\OC)C(=O)OC
EC50 (Mu-type opioid receptor [1]): 85.9 nM
Emax (Mu-type opioid receptor [2]; filed as agonist): 90.8%
Emax (Mu-type opioid receptor [3]; HTLA230): < 20%

CC[C@@H]1CN2CC[C@@]3(O)C(=Nc4ccc(C)c(OC)c43)[C@@H]2C[C@@H]1/C(=C\OC)C(=O)OC
EC50 (Mu-type opioid receptor [1]): 30.3 nM
Emax (Mu-type opioid receptor [2]; filed as agonist): 9.58%
Emax (Mu-type opioid receptor [3]; HTLA230): < 20%

CC[C@@H]1CN2CC[C@@]3(O)C(=Nc4c(-c5ccccc5)ccc(OC)c43)[C@@H]2C[C@@H]1/C(=C\OC)C(=O)OC
EC50 (Mu-type opioid receptor [1]): 17500 nM
Emax (Mu-type opioid receptor [2]): < 20%
Emax (Mu-type opioid receptor [3]; HTLA230): < 20%

CC[C@@H]1CN2CC[C@@]3(O)C(=Nc4ccc(-c5ccccc5)c(OC)c43)[C@@H]2C[C@@H]1/C(=C\OC)C(=O)OC
EC50 (Mu-type opioid receptor [1]): 104 nM
Emax (Mu-type opioid receptor [2]; filed as agonist): 88.7%
Emax (Mu-type opioid receptor [3]; HTLA230): < 20%

CC[C@@H]1CN2CC[C@@]3(O)C(=Nc4cccc(-c5ccccc5)c43)[C@@H]2C[C@@H]1/C(=C\OC)C(=O)OC
EC50 (Mu-type opioid receptor [1]): 36.2 nM
Emax (Mu-type opioid receptor [2]; filed as partial agonist): 108%
EC50 (Mu-type opioid receptor [4]): 19200 nM
Emax (Mu-type opioid receptor [3]; [12]): 283%
Emax (Mu-type opioid receptor [5]): 31%
Emax (Mu-type opioid receptor [6]): < 20%
Emax (Mu-type opioid receptor [7]): 60%
Activity [8]: Active
Activity [9]: Active
Activity (Mu-type opioid receptor [10]): Active
Emax [11]: 20%

CC[C@@H]1CN2CC[C@@]3(O)C(=Nc4c(-c5ccoc5)ccc(OC)c43)[C@@H]2C[C@@H]1/C(=C\OC)C(=O)OC
EC50 (Mu-type opioid receptor [1]): 1560 nM
Emax (Mu-type opioid receptor [2]; filed as agonist): 61.8%
Emax (Mu-type opioid receptor [3]; HTLA230): < 20%

CC[C@@H]1CN2CC[C@@]3(O)C(=Nc4c(C)ccc(OC)c43)[C@@H]2C[C@@H]1/C(=C\OC)C(=O)OC
EC50 (Mu-type opioid receptor [1]): 11.2 nM
Emax (Mu-type opioid receptor [2]; filed as agonist): 69.3%
Emax (Mu-type opioid receptor [3]; HTLA230): < 20%

CC[C@@H]1CN2CC[C@@]3(O)C(=Nc4cccc(C)c43)[C@@H]2C[C@@H]1/C(=C\OC)C(=O)OC
EC50 (Mu-type opioid receptor [1]): 5.25 nM
Emax (Mu-type opioid receptor [2]; filed as partial agonist): 108%
EC50 (Mu-type opioid receptor [4]): 10400 nM
Emax (Mu-type opioid receptor [3]; [12]): 110%
Emax (Mu-type opioid receptor [5]): 31%
Emax (Mu-type opioid receptor [6]): < 20%
Emax (Mu-type opioid receptor [7]): 60%
Activity [8]: Active
Activity [9]: Active
Activity (Mu-type opioid receptor [10]): Active
Emax [11]: 20%
